KCNQ1 inh: inhibitors of human KCNQ1 channel, primary screen, cell-based, thallium flux, high-throughput. 1.3% of 310,000 active. CHO-K1 KCNQ1, FluxOR thallium flux fluorescence; hits give high values. B-score at 10 µM;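 active means compounds whose thallium flux B-score, printed positive for inhibition, exceeds three library SD while starting fluorescence stays within three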;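 further: channel opened by potassium depolarization with thallium stimulus after 20 min compound exposure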
Target sequence (P51787 whole entry, looked up): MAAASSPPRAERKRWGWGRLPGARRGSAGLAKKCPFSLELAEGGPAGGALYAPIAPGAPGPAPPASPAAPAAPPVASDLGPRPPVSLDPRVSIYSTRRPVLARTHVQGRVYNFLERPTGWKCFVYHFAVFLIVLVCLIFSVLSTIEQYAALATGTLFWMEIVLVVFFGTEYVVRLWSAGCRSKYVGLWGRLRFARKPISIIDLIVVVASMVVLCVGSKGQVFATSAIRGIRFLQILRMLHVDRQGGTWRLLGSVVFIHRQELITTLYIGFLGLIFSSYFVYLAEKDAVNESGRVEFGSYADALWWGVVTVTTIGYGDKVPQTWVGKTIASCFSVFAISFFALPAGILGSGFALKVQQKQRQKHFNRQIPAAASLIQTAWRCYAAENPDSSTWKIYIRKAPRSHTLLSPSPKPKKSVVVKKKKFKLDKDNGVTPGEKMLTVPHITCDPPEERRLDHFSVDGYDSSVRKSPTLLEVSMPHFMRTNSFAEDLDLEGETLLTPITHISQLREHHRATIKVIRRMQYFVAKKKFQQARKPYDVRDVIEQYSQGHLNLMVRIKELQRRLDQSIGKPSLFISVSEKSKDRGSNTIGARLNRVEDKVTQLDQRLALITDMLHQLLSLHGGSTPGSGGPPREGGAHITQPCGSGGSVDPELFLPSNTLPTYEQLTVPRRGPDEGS
Kir21 inh: inhibitors of mouse Kir2.1 inward-rectifier potassium channel; Inward rectifier potassium channel 2 (Mus musculus), P35561; HEK293-Kir2.1, FluxOR thallium flux fluorescence; hits give low values; B-score at 10 µM; 0.85% of 310,000 active;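 active means fluorescence ratio B-score at or below minus 3 SD of library scores, with starting-brightness B-score within 2 SD, cut at about -4.2 in these data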;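 further: channel flux triggered by added potassium and thallium sulfate stimulus; B-score of peak minus minimum fluorescence over baseline after thallium stimulus; more negative B-score means stronger Kir2.1 block with less thallium influx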
KCNQ1 act: potentiators or activators of KCNQ1 channel, primary screen, cell-based, thallium flux, high-throughput; CHO-K1 KCNQ1, thallium flux FluxOR fluorescence; hits give high values; B-score at 10 µM; 0.35% of 310,000 active; AID 2648, 2010;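 active means fluorescence ratio B-score, a plate-corrected score, at least three library SD, with initial intensity B-score within 5 SD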
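assay system = CHO-K1 cells stably expressing KCNQ1 | medium = assay buffer, equal DMSO in all wells | timing = 37 °C overnight plating, 90-min dark dye load, 20-min compound pretreatment | measured by = kinetic FluxOR thallium fluorescence, 10-s 1-Hz baseline, 110-s post-stimulus read | measure = fluorescence change relative to baseline, converted to B score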
KCNK9 block: KCNK9 potassium channel inhibitors, primary screen, HEK293 cells, thallium flux | B-score at 10 µM | FluxOR thallium flux fluorescence; hits give low values | 1.2% of 310,000 active | AID 488922, 2010;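 active means ratio B-score over 3 SD below the library mean, with starting fluorescence within 5 SD of its mean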;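 further: negative B-score means less thallium flux so channel inhibition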
hERG rescue: hERG rescue from dofetilide block, primary screen, cell-based, CHO-hERG, FluxOR thallium flux, dofetilide IC70. dofetilide IC70 present. activation (rescue from dofetilide block), less the hit threshold, % at 10 µM. 0.51% of 310,000 active. AID 1511, 2009;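 active means activation above the mean of controls blocked by dofetilide plus 5 SD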;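 further: thallium influx through hERG after potassium depolarization seen as dye fluorescence rise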
KCNK3 block: human KCNK3 channel inhibitors, primary screen, CHO cells, FluxOR thallium flux, B-score | Potassium channel subfamily K member 3 (Homo sapiens), O14649 | FluxOR fluorescence; hits give low values | B-score at 10 µM | 0.84% of 340,000 active | AID 602410, 2012;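 active means B-score under library mean minus 4 SD, starting fluorescence ratio at most library mean plus 5 SD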;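 further: more negative B-score means stronger inhibition of thallium flux through KCNK3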
The depositor's hits bear a star; i = inactive; nt = no result given. In the library only some 3.7% were active in any assay of this set; here they are far more common.

SMILES | KCNQ1 inh | Kir21 inh | KCNQ1 act | KCNK9 block | hERG rescue | KCNK3 block
Cc1cc(C)c2cc(C#N)c(N3CCCN(C(=S)NCCCN(C)C)CC3)nc2c1 | i | -6.6* | i | i | -13.4 | i
O=C(CCCN1C(=O)/C(=C/c2ccc(F)cc2)SC1=S)NC1CCS(=O)(=O)C1 (stereo not drawn) | i | -0.38 | i | i | -11.0 | i
O=c1ccc(S(=O)(=O)N2CCCC2)cn1Cc1ccc(F)cc1 | nt | nt | nt | nt | nt | i
COc1ccc(C(=O)N/C(=C\c2cccc3ccccc23)C(=O)N2CCN(C)CC2)cc1OC | i | 0.05 | i | i | 9.7* | i
CN1CCN(Cc2ccc(Sc3ccc(Cl)cc3)c([N+](=O)[O-])c2)CC1 | i | -5.29* | i | i | -17.1 | i
Cc1sc2nc3c(C(=O)N4CCCC4)cc(C(=O)c4ccccc4O)cn3c(=O)c2c1C | i | 0.45 | i | i | -10.5 | i
CCOC(=O)COc1ccc2ccccc2c1/C=C/[N+](=O)[O-] | i | -0.24 | i | i | -22.7 | i
c1ccc(-c2cc(N3CCOCC3)nc3ccccc23)cc1 | 6* | -0.88 | i | i | -5.1 | i
O=C(O)CCc1ccc(-c2ccccc2)n1-c1cccc(C(=O)O)c1 | i | -0.34 | i | i | -2.8 | i
Cc1cc(C)n(CC(=O)c2cccc([N+](=O)[O-])c2)n1 | i | 1.18 | i | i | 1.5 | i
CCN(C(=O)C1CCN(c2nc(-c3ccc(OC)cc3)no2)CC1)c1ccccc1 | i | 0.09 | i | i | -18.8 | i
COc1cccc(C(=O)Nc2ccc(-n3nncc3C(C)(C)C)cc2)c1 | i | -0.02 | i | i | -8.6 | i
Cc1nc2c(C(=O)NCCC(C)C)c[nH]n2c(=O)c1Cc1ccccc1F | 6* | 2.56 | i | i | -10.1 | i
Cc1onc(-c2ccccc2Cl)c1C(=O)NC(=S)Nc1ccccc1F | i | -0.91 | i | i | 0.6 | i
Cc1ccc(O)c(NC(=O)c2cccc(NC(=O)c3ccco3)c2)c1 | i | 1.34 | i | -6.89* | -9.4 | -9.38*
COc1ccccc1-c1coc2c(CN(C)C)c(O)ccc2c1=O | i | -0.77 | i | i | -7.8 | i
Cc1nc2nc(-c3ccc(Cl)cc3)cn2nc1C | i | -1.06 | i | i | -3.1 | i
CN(C1CCS(=O)(=O)C1)S(=O)(=O)c1ccccc1[N+](=O)[O-] (stereo not drawn) | i | -1.74 | i | i | -3.1 | i
Cc1ccc(C)c(NC(=O)COC(=O)CNC(=O)c2ccccc2Cl)c1 | i | 0.34 | i | i | -11.0 | i
CC(=O)c1ccc(N2CCN(C(=O)/C=C/c3ccc(S(=O)(=O)NCc4ccco4)cc3)CC2)cc1 | i | 0.05 | i | i | 4.9* | i
C/C(Cn1nnc2ccccc21)=N\NC(=O)c1cccc(Br)c1 | i | 0.08 | i | i | -7.6 | i
O=C1OC(COc2ccc(Br)cc2)CN1c1ccccc1 (stereo not drawn) | i | -0.63 | i | i | -2.3 | i
CC(Oc1ccc(F)cc1)C(=O)Nc1cc(S(=O)(=O)N2CCCCC2)ccc1N1CCN(C)CC1 (stereo not drawn) | nt | nt | nt | nt | nt | i
COc1ccc(C2(CNC(=O)c3ccc(N)cc3)CCCC2)cc1 | i | -1.11 | i | i | -6.9 | i
CN1CCN(c2ccc(NC(=O)c3ccc(Br)o3)cc2)CC1 | i | -0.24 | 13* | i | 1.2 | i
SMILES | KCNQ1 inh | Kir21 inh | KCNQ1 act | KCNK9 block | hERG rescue | KCNK3 block
O=C(CCS(=O)(=O)c1ccc(Cl)cc1)N1CCCc2ccccc21 | i | -4.8* | i | i | -9.1 | i
Cc1ccc(/C=C/C2=Cc3c(sc(NC(=O)CSc4n[nH]c(N)n4)c3C#N)C(C)(C)C2)o1 | 6* | -1.17 | i | i | -15.0 | nt
CCC(C)c1ccccc1OCCCNC1CCCC1 (stereo not drawn) | i | -5.94* | i | i | -8.2 | i
COc1ccc(C(CNC(=O)c2ccc(Br)o2)N2CCN(C)CC2)cc1 (stereo not drawn) | i | 0.81 | i | i | -5.5 | i
O=[N+]([O-])c1ccc2nc(/C=C/c3ccc(Cl)cc3)[nH]c2c1 | 11* | 0.67 | i | i | -13.8 | i
Cc1ccc(S(=O)(=O)N(C)C)cc1-n1c(SCC(=O)Nc2ccc(F)cc2Cl)nc2ccccc2c1=O | i | -2.64 | i | -8.01* | -6.8 | i
CC(=O)Nc1ccc(OC(=O)c2ccco2)cc1 | i | -0.61 | i | i | -2.7 | i
CC(Oc1ccc(Br)cc1)C(=O)Nc1ccc(S(=O)(=O)N(C)C2CCN(C)CC2)cc1 (stereo not drawn) | i | -1.01 | 10* | i | -15.8 | i
Cc1nn(CC(=O)Nc2sc3c(c2C#N)CCC(C(C)(C)C)C3)c(C)c1[N+](=O)[O-] (stereo not drawn) | 8* | 1.19 | i | i | -11.7 | i
O=C(Nc1cccc(-c2cccc(F)c2)c1)C1CCN(Cc2ccco2)CC1 | i | -4.91* | i | i | -14.5 | i
Cc1c(Cl)cccc1NC(=S)NCCC(c1ccccc1)c1ccccc1 | 11* | 1.18 | i | i | -4.5 | i
N=C(N)SCc1cn(-c2ccccc2)nc1-c1ccc(Br)cc1 | 11* | -7.05* | i | i | -27.0 | -13.7*
Cc1ccc2nc(N(CCCN(C)C)C(=O)c3cc(-c4cccs4)nc4ccccc34)sc2c1 | 8* | -1.16 | i | i | -30.8 | i
CCOC(=O)[C@@H]1[C@H]2COc3ccccc3[C@H]2N2C(=O)N(c3ccc(OC)cc3)C(=O)[C@]12C | i | 0.02 | i | i | -6.0 | i
CCC(C)c1ccc(S(=O)(=O)N2CCN(C(=O)c3ccc(Cl)c(S(=O)(=O)N4CCOCC4)c3)CC2)cc1 (stereo not drawn) | nt | nt | nt | nt | nt | -9.65*
O=C(Nc1cccnc1)c1ccc(COc2cc(Cl)ccc2Cl)o1 | i | -0.3 | i | i | 25.7* | i
COc1ccccc1-c1n[nH]c(=S)n1Cc1ccco1 | i | -0.94 | i | i | -10.4 | nt
COc1cc(OC)c2c(-c3cccc(-c4ccc(F)c(Cl)c4)c3)cc(=O)oc2c1 | nt | nt | nt | nt | nt | i
O=[N+]([O-])c1ccc(NCc2ccc(Cl)cc2)nc1 | i | 1.87 | i | i | -7.5 | i

Screening data deposited in PubChem by Johns Hopkins Ion Channel Center.
